Experimental data from different studies.
Compare with care: the assays were run in different laboratories.
Organism: Human immunodeficiency virus 1
Read-out: viral replication

SMILES	assay	system	setting	measurement	result
COc1ccccc1CN[C@H]1C2CCN(CC2)[C@H]1C(c1ccccc1)c1ccccc1	ELISA	human PBMC, BAL	7 days	IC50	15.2 µM
C/C(=C\C(=O)OCCCCCCCCC(=O)O)C[C@@H]1OC[C@H](C[C@@H]2O[C@H]2[C@@H](C)[C@H](C)O)[C@@H](O)[C@H]1O	inhibitor	TZM-bl		EC50	> 100 µM
O=C(O)c1cc(F)cc(Cn2ccc3ccc(-c4ccc5ccn(Cc6cccc(OC(F)(F)F)c6)c5c4)cc32)c1	inhibitor	BAL		IC50	1.4 µM
CC(C)(C)NC(=O)[C@@H]1C[C@@H]2CCCC[C@@H]2CN1C[C@@H](O)[C@H](Cc1ccccc1)NC(=O)[C@H](CC(N)=O)NC(=O)c1ccc2ccccc2n1		MT2		IC50	0.019 µM
O=c1oc2c(O)c(O)cc3c(=O)oc4c(O)c(O)cc1c4c23	inhibitor	CEM-GFP	8 days	IC50	73 µg/mL
C[C@@H](O[C@H]1OCCN(Cc2n[nH]c(=O)[nH]2)[C@H]1c1ccc(F)cc1)c1cc(C(F)(F)F)cc(C(F)(F)F)c1	inhibitor, ELISA	human PBMC, NL43	7 days	IC50	5.7 µM
COc1cc(F)ccc1-c1ncnc(Nc2cccc(C[S@](C)(=N)=O)c2)n1	inhibitor	human PBMC	6 days	EC50	3.4 µM
CCOC(=O)c1cccc(Cn2ccc3ccc(-c4ccc5ccn(Cc6cccc(C(=O)O)c6)c5c4)cc32)c1	inhibitor	MAGI, BAL		IC90	28.9 µM
Cc1cn([C@H]2C[C@H](N=[N+]=[N-])[C@@H](CO)O2)c(=O)[nH]c1=O	inhibitor, luciferase	TZM-bl	48 h	IC50	0.043 µg/mL
CC(C)(C)NC(=O)[C@@H]1C[C@@H]2CCCC[C@@H]2CN1C[C@@H](O)[C@H](Cc1ccccc1)NC(=O)[C@H](CC(N)=O)NC(=O)c1ccc2ccccc2n1	inhibitor	T-lymphoid		IC50	0.021 µM
c1cc(CN2CCCNCCNCCCNCC2)ccc1CN1CCCNCCNCCCNCC1	inhibitor, luciferase	TZM-bl		EC50	0.00093 µM
O=c1cc(-c2ccc(O)c(O)c2)oc2cc(O)cc(O)c12	inhibitor	human PBMC	6 days	EC50	12.7 µM
O=C(O)c1cc(O)c(O)c(O)c1	inhibitor	CEM-GFP	8 days	IC50	0.19 µg/mL
C[N+](C)(C)CCCn1c(=O)c2cc(Br)c3c(=O)n(CCC[N+](C)(C)C)c(=O)c4c5[nH]c6ccccc6[nH]c5c(c1=O)c2c34		TZM-bl, NL43	48 h	IC50	> 5 µM
O=C1C[C@@H](c2ccc(O)cc2)Oc2cc(O)cc(O)c21	inhibitor	human PBMC	6 days	EC50	> 30 µM
